ABHD4 inh: ABHD4 (mouse) inhibition, primary FP screen; Q8VD66; purified mABHD4, FP-Rh probe fluorescence polarization; inhibition, % at 8.92 µM; 0.54% of 370,000 active; AID 720543;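 active = inhibition exceeding the mean over every tested compound plus 3 SD, cut at about 30% in these data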;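 note: 0% = plate median of compound wells and 100% = S159A mutant with DMSO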
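assay system = mABHD4 protein | compound dosing = single nominal dose of 8.92 µM, 0.89% DMSO final | read-out basis = percent inhibition of probe binding, normalized to plate controls | schedule = Enzyme–compound pre-incubation 45 min, then probe 60 min, both 25 °C | detection = fluorescence polarization, excitation 525 nm, emission 598 nm, BODIPY TMR filters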
HTRA1 inhibitor: inhibitors of human serine peptidase HTRA1; Q92743; recombinant HTRA1, FP-rhodamine activity-based probe, fluorescence polarization; inhibition, % at 5.96 µM; 0.5% of 340,000 active; AID 504803; in the data active = inhibition above about 36%;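 note: 0% = enzyme with DMSO and 100% = wells lacking enzyme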
LEDGF integ inh: blocks HIV-1 LEDGF/p75-dependent DNA integration | TR-FRET IN-LEDGF/p75 DNA integration, Eu/Cy5 | inhibition, % at 3.7 µM | 0.64% of 370,000 active;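 active = inhibition above the screen-wide mean plus 3 SD, cut at about 13% in these data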;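 note: signal is the Cy5 over europium emission ratio at 671 and 618 nm; 0% = plate median of compound wells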
TDP2 inh: TDP2 (human) inhibition, absorbance primary screen; AID 720702; 0.34% of 370,000 active; recombinant TDP2, T5PNP hydrolysis, p-nitrophenol absorbance 415 nm; inhibition, % at 12.8 µM; O95551;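 active = inhibition above the mean of all tested compounds plus 3 SD, set per campaign, cut at about 25% in these data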;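 note: 0% = DMSO with enzyme and 100% = buffer with substrate but no TDP2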
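test system = human TDP2 enzyme | input = TDP2 enzyme at 120 nM final | medium = 50 mM Tris-HCl pH 7.5 with Mg2+, KCl, DTT, BSA | also added = T5PNP substrate, 5 mM | times = 2 h at 37 °C | technique = epi absorbance | benchmarks = high control without enzyme, low control DMSO plus TDP2 | replication = each compound tested once, singlicate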
TCR-CD3 inh: human TCR-CD3 binding inhibition; TAMRA-labeled TCR probe fluorescence, biochemical; inhibition, % at 9.4 µM; 0.37% of 360,000 active; in the data active = inhibition above about 19%;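 note: recombinant mutant TCR 2C K166C tagged with TAMRA read by polarization; 0% = receptor in buffer alone and 100% = receptor with positive control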
SIAE primary: inhibitors of human sialic acid acetylesterase SIAE | 0.69% of 370,000 active | AID 1053197 | Q9HAT2 | inhibition, % at 9.66 µM | SIAE FP-Rh probe binding, fluorescence polarization;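 active = inhibition above a cutoff: mean of compounds within the control limits plus 3 SD of those, cut at about 17% in these data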;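 note: 0% = plate median of compound wells and 100% = probe without SIAE protein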
Target sequence (Q9HAT2 whole entry, looked up): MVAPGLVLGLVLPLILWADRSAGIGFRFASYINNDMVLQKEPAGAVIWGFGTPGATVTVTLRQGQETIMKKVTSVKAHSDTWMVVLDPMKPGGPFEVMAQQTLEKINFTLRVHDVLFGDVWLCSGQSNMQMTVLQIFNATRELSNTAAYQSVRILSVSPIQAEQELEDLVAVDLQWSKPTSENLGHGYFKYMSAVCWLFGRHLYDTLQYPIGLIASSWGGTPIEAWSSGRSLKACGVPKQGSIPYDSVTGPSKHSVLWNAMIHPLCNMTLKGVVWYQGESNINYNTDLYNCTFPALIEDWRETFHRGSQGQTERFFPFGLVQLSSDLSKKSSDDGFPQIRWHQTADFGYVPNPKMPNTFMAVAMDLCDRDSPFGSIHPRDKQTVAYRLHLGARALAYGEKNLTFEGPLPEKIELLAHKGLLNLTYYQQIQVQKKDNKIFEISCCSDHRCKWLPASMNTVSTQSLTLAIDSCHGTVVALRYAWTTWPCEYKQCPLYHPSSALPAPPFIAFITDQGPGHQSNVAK
TDP2 inh conf: human TDP2 inhibition, confirmation; inhibition, % at 12.8 µM; AID 743263; recombinant human TDP2, absorbance read-out; 22% of 1,100 active; shares compounds with TDP2 inh; in the data active = inhibition above about 25%;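 note: 0% = vehicle with enzyme and 100% = no enzyme buffer only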
IN multimer up: counter-screen for LEDGF/p75 integration inhibitors: HIV-1 integrase multimerization activators | shares compounds with LEDGF integ inh | TR-FRET HIV-1 integrase multimerization, biochemical | activation, % at 7.7 µM | 17% of 2,000 active | AID 1053131; in the data active = activation above about 8.9%
TR-FRET interf: optically interferes with TR-FRET readout in LEDGF counter-screen; AID 1053135; TR-FRET optical interference counterscreen, HIV-1 IN multimerization; inhibition, % at 7.7 µM; shares compounds with LEDGF integ inh; 2,000 tested, under 10 active;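 active = inhibition above the mean over all tested compounds plus 3 SD, which no compound reached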;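 note: 0% = integrase with antibodies and DMSO and 100% = antibodies without integrase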
LEDGF integ conf: confirmation of HIV-1 LEDGF/p75-dependent integration inhibitors; shares compounds with LEDGF integ inh; TR-FRET LEDGF/p75-dependent HIV-1 integration, biochemical; inhibition, % at 3.7 µM; 36% of 2,000 active; in the data active = inhibition above about 14%
* hit, by the source's call. Compounds with a hit are over-represented: about 2.2% of the library has one in this group of screens.

For CCOCCCn1c(N)c(C(=O)Nc2sc3c(c2C(=O)OC)CCCC3)c2nc3ccccc3nc21 the results were ABHD4 inh -31, HTRA1 inhibitor 7, LEDGF integ inh 31*, TDP2 inh 70*, TCR-CD3 inh -15, SIAE primary -13, TDP2 inh conf 1, IN multimer up 2, TR-FRET interf -10 and LEDGF integ conf -2.
`C[C@H]1CNCCN1c1ccc(N2CC[C@@H](O)C2)c(C#N)c1` gave ABHD4 inh 3, LEDGF integ inh 1, TDP2 inh 4, TCR-CD3 inh -6 and SIAE primary 15.
`CN(C)c1ccc(/C=C2/C(=O)NC(=O)N(Cc3ccco3)C2=O)cc1` gave ABHD4 inh -12, HTRA1 inhibitor -1, LEDGF integ inh 66*, TDP2 inh 15, TCR-CD3 inh -1, SIAE primary -13, IN multimer up 2, TR-FRET interf -12 and LEDGF integ conf 14*.
Screening COc1ccc(N2C(=O)NC(=O)/C(=C\c3ccc([N+](=O)[O-])s3)C2=O)cc1 returned ABHD4 inh -71, HTRA1 inhibitor 18, LEDGF integ inh 18*, TDP2 inh -10, TCR-CD3 inh -54, SIAE primary -65, IN multimer up 1, TR-FRET interf -3 and LEDGF integ conf 33*.
`COc1ccc(CN2Cc3cc(-c4ccc(OC)cc4)ccc3-n3nncc3C2)cc1` gave ABHD4 inh -11, LEDGF integ inh 17*, TDP2 inh -3, TCR-CD3 inh 2, SIAE primary -6, IN multimer up 1, TR-FRET interf -4 and LEDGF integ conf -3.
Screening CCCNC(=O)N1[C@H]2CC[C@@H]1C(C(=O)OC)=C(c1ccc3ccccc3c1)C2 returned HTRA1 inhibitor -7.
`COC/C=C1\CN2C3C[C@@H]1[C@H]1COC4=Nc5cc(OC)c(OC)c(OC)c5[C@@]43C[C@@H]12` gave ABHD4 inh 3, HTRA1 inhibitor 0, LEDGF integ inh 1, TDP2 inh -1, TCR-CD3 inh -4 and SIAE primary 12.
Screening O=c1[nH]c(=O)n(Cc2ccco2)c(O)c1/C=N/N1CCCCC1 returned ABHD4 inh -8, HTRA1 inhibitor 4, LEDGF integ inh 23*, TDP2 inh 1, TCR-CD3 inh 5, SIAE primary 4, IN multimer up -2, TR-FRET interf 7 and LEDGF integ conf 9.
Screening CC1CCN(CC#CCOc2ccc(Cl)cc2)CC1 returned ABHD4 inh 13, HTRA1 inhibitor 4, LEDGF integ inh -3, TDP2 inh 13, TCR-CD3 inh -14 and SIAE primary 1.
For CCOC(=O)[C@]12Cc3cc(C)ccc3[C@H]1N(C1CCCCC1)C(=O)c1cc(OC)ccc12 the results were ABHD4 inh -11, LEDGF integ inh 1, TDP2 inh -9, TCR-CD3 inh -1 and SIAE primary -4.
For CCOC(=O)CNC(=O)N1Cc2cc(-c3ccc(OC)cc3)ccc2-n2nncc2C1 the results were ABHD4 inh -3, LEDGF integ inh 4, TDP2 inh -14, TCR-CD3 inh -1 and SIAE primary -3.
CN1C(=O)NC(=O)[C@]2(Cc3ccccc3N3CCN(c4ccccc4)CC32)C1=O (some centres undefined) was read as ABHD4 inh -5, HTRA1 inhibitor 9, LEDGF integ inh 40*, TDP2 inh 11, TCR-CD3 inh 1, SIAE primary -2, IN multimer up 0, TR-FRET interf -1 and LEDGF integ conf 4.
COC(=O)C1C2c3ccccc3C(c3ccccc32)C1(C)C(=O)OC (centres undefined) was read as ABHD4 inh -8, HTRA1 inhibitor 1, LEDGF integ inh -3, TDP2 inh -12, TCR-CD3 inh -4 and SIAE primary -2.
`NC(=O)C1CCN(/C=C2\C(=O)NC(=O)N(Cc3ccco3)C2=O)CC1` gave ABHD4 inh 7, HTRA1 inhibitor 2, LEDGF integ inh -1, TDP2 inh 2, TCR-CD3 inh -8 and SIAE primary -2.
CCC(c1nnnn1Cc1ccccc1)N1CCC2(CC1)C(=O)NCN2c1ccccc1 (centres undefined) was read as ABHD4 inh -6, LEDGF integ inh 3, TDP2 inh -14, TCR-CD3 inh -7 and SIAE primary 2.
O=C1NC(=O)N(Cc2ccccc2)C(=O)/C1=C/C=C/c1ccco1 was read as ABHD4 inh -4, HTRA1 inhibitor 8, LEDGF integ inh 29*, TDP2 inh 9, TCR-CD3 inh -13, SIAE primary -9, IN multimer up 0, TR-FRET interf 1 and LEDGF integ conf 30*.
Cc1cc(/C=C2\C(=O)NC(=O)N(c3ccc(Cl)cc3)C2=O)c(C)n1-c1cccc(C(=O)O)c1 was read as ABHD4 inh 6, HTRA1 inhibitor 1, LEDGF integ inh 10, TDP2 inh 0, TCR-CD3 inh -4 and SIAE primary 0.
For O=C1NC(=S)N(c2ccccc2)C(=O)/C1=C/c1ccco1 the results were ABHD4 inh 18, HTRA1 inhibitor 5, LEDGF integ inh 54*, TDP2 inh 7, TCR-CD3 inh -53, SIAE primary -18, IN multimer up 14*, TR-FRET interf -49 and LEDGF integ conf 73*.
For Clc1ccc(OCC#CCN2CCOCC2)cc1 the results were ABHD4 inh 9, HTRA1 inhibitor 2, LEDGF integ inh 24*, TDP2 inh 4, TCR-CD3 inh 11, SIAE primary 3, IN multimer up 0, TR-FRET interf 0 and LEDGF integ conf 3.
`COc1ccc(N2C(=O)NC(=O)/C(=C/c3ccc([N+](=O)[O-])s3)C2=O)cc1` gave ABHD4 inh -64, LEDGF integ inh 8, TDP2 inh -6, TCR-CD3 inh -56 and SIAE primary -40.

Source: PubChem BioAssay
